Screens as filed in PubChem BioAssay.
Most compounds without a hit are left out; they make up all but 3.8% or so of the library.
KCNK9 block – KCNK9 potassium channel inhibitors, primary screen, HEK293 cells, thallium flux. Potassium channel subfamily K member 9 (Homo sapiens), Q9NPC2. FluxOR thallium flux fluorescence; hits give low values. B-score at 10 µM. 310,000 compounds, 1.2% hits;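 active means ratio B-score over 3 SD below the library mean, with starting fluorescence within 5 SD of its mean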;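 further: negative B-score means less thallium flux so channel inhibition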
hERG rescue – hERG rescue from dofetilide block, primary screen, cell-based, CHO-hERG, FluxOR thallium flux, dofetilide IC70 | Voltage-gated inwardly rectifying potassium channel KCNH2 (Homo sapiens), Q12809 | dofetilide IC70 present | activation (rescue from dofetilide block), less the hit threshold, % at 10 µM | 310,000 compounds, 0.51% hits;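 active means activation above the mean of controls blocked by dofetilide plus 5 SD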;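 further: thallium influx through hERG after potassium depolarization seen as dye fluorescence rise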
KCNQ1 pot – potentiators or activators of KCNQ1 channel, primary screen, cell-based, thallium flux, high-throughput. AID 2648, 2010. 310,000 compounds, 0.35% hits. CHO-K1 KCNQ1, thallium flux FluxOR fluorescence; hits give high values. B-score at 10 µM;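 active means fluorescence ratio B-score, a plate-corrected score, at least three library SD, with initial intensity B-score within 5 SD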
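Medium – assay buffer, equal DMSO in all wells · Material – CHO-K1 cell line with stable KCNQ1 potassium channel expression · Signal – kinetic FluxOR thallium fluorescence, 10-s 1-Hz baseline, 110-s post-stimulus read · Compound – single concentration per compound, DMSO matched to controls · Schedule – 37 °C overnight plating, 90-min dark dye load, 20-min compound pretreatment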
Kir21 inh – inhibitors of mouse Kir2.1 inward-rectifier potassium channel. B-score at 10 µM. 310,000 compounds, 0.85% hits. Inward rectifier potassium channel 2 (Mus musculus), P35561. HEK293-Kir2.1, FluxOR thallium flux fluorescence; hits give low values;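 active means fluorescence ratio B-score at or below minus 3 SD of library scores, with starting-brightness B-score within 2 SD, cut at about -4.2 in these data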;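 further: channel flux triggered by added potassium and thallium sulfate stimulus; B-score of peak minus minimum fluorescence over baseline after thallium stimulus; more negative B-score means stronger Kir2.1 block with less thallium influx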
KCNQ1 inh – inhibitors of human KCNQ1 channel, primary screen, cell-based, thallium flux, high-throughput | Potassium voltage-gated channel subfamily KQT member 1 (Homo sapiens), P51787 | B-score at 10 µM | 310,000 compounds, 1.3% hits | CHO-K1 KCNQ1, FluxOR thallium flux fluorescence; hits give high values;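 active means compounds whose thallium flux B-score, printed positive for inhibition, exceeds three library SD while starting fluorescence stays within three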;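 further: channel opened by potassium depolarization with thallium stimulus after 20 min compound exposure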
KCNK3 block – human KCNK3 channel inhibitors, primary screen, CHO cells, FluxOR thallium flux, B-score | Potassium channel subfamily K member 3 (Homo sapiens), O14649 | FluxOR fluorescence; hits give low values | B-score at 10 µM | 340,000 compounds, 0.84% hits | AID 602410, 2012;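 active means B-score under library mean minus 4 SD, starting fluorescence ratio at most library mean plus 5 SD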;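 further: more negative B-score means stronger inhibition of thallium flux through KCNK3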
Target sequence (O14649 whole entry, looked up): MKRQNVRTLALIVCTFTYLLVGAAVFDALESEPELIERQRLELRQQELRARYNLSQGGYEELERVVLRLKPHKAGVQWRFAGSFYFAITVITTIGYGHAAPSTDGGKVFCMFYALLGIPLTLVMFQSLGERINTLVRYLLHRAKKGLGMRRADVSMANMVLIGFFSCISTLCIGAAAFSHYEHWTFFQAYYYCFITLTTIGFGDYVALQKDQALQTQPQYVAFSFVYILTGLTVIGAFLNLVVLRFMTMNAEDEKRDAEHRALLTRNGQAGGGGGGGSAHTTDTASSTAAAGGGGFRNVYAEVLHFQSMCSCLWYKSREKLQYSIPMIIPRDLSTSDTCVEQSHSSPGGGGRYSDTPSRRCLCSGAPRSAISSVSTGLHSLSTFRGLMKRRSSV
KCNK3 confirm – retest of human KCNK3 channel inhibitors, confirmation, CHO cells, FluxOR thallium flux, triplicate; FluxOR fluorescence; 0% buffer, 100% carvedilol maximal block; ratio percent of control, % at 10 µM; shares compounds with KCNK3 block; 2,400 compounds, 99% hits;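 active means ratio percent of control, averaged over triplicates, above buffer control mean plus 5 SD, cut at about 64% in these data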;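 further: ratio is the fluorescence rise from min to max over baseline after thallium stimulus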
KCNK3 uninduced – thallium flux inhibition in non-induced cells, primary screen, counter-screen for KCNK3 inhibitor project, cell-based, non-induced KCNK3 line, FluxOR thallium, triplicate | shares compounds with KCNK3 block | non-induced KCNK3 parental cells; hits give low values | thallium flux ratio (lower = more inhibition) at 10 µM | 2,400 compounds, 40% hits;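 active means thallium flux ratio, averaged over three wells, more than 5 SD below the buffer control mean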;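 further: host cells are CHO cells without KCNK3 induction; ratio is peak minus trough fluorescence over baseline then normalized to buffer controls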
Numbers without * were called inactive; i = inactive; . = not tested or not shown.

SMILES	KCNK9 block	hERG rescue	KCNQ1 pot	Kir21 inh	KCNQ1 inh	KCNK3 block	KCNK3 confirm	KCNK3 uninduced
CCOC(=O)c1cccc(N2C(=O)C3C(C2=O)C2C=CC3C23CC3)c1 (centres undefined)	i	-8	i	1.3	i	-18*	92*	i
COc1ccc(CCNC(=O)CSc2nc(-c3ccco3)cc(C(F)(F)F)n2)cc1	i	-2	i	-1.2	i	i	.	.
Cc1cc(OC(=O)c2ccccc2C)c([N+](=O)[O-])c(=O)[nH]1	i	-11	i	-0.5	i	i	.	.
CC(C)c1nnc(NC(=O)C2CCN(C(=O)Nc3ccc(Cl)cc3)CC2)s1	i	-2	i	-0.36	i	i	.	.
CCOc1ccc(C2C(C(=O)c3ccco3)=C(O)C(=O)N2CCN2CCOCC2)cc1 (centres undefined)	i	-2	i	1.2	i	i	.	.
O=C1NC[C@@H](c2ccccc2)OC(=O)[C@@H](Cc2ccc(F)cc2)C/C=C\C[C@@H]1CC(=O)N(CCO)Cc1ccccc1	.	.	.	.	.	i	.	.
CSc1ccc(CN(C)C(=O)COc2ccc(C(=O)c3ccccc3)cc2)cc1	i	-7	i	1.7	i	-9.4*	101*	i
Cc1ccccc1S(=O)(=O)Oc1ccc2ccc(O)cc2c1	i	-24	i	-0.67	i	-10*	97*	i
COc1cc(NC(=O)CSCC(=O)Nc2cccc(C(F)(F)F)c2)c(Cl)cc1Cl	i	-12	i	-1.6	7*	-11*	115*	i
CC[C@@H](NS(=O)(=O)c1ccc(C)cc1)C(=O)Oc1ccc2c3c(c(=O)oc2c1)CCC3	i	-8	i	0.01	i	i	.	.
CCOc1ccc(N=C2NC(=O)SC2CC(=O)OC)cc1 (centres undefined)	i	-5	i	0.64	i	i	.	.
Cc1ccc(S(=O)(=O)Nc2ccc(O)c3ncccc23)cc1	i	-6	i	-2.3	i	i	.	.
Oc1ccc(Cl)cc1C1=NNC(c2cc(Br)cc3c2OCOC3)C1 (centres undefined)	i	-3	i	1.6	i	-8.8*	96*	i
Cc1cccn2c(=O)c(/C=C(\C#N)C(N)=O)c(N3CCN(c4cccc(Cl)c4)CC3)nc12	-7.2*	-5	i	1.4	i	-10*	102*	i
CCOC(=O)/C(N=Nc1c(C)n(C)n(-c2ccccc2)c1=O)=C(/O)c1ccccc1	i	-4	i	0.12	i	-8.9*	109*	i
COc1ccc(CN2C(=O)c3ccccc3C2=O)cc1	i	-9	i	1.6	i	i	.	.
CC(=O)Nc1cccc(NC(=O)c2c(-c3c(Cl)cccc3Cl)noc2C)c1	i	-5	i	2.2	i	i	.	.
CCOC(=O)C1=C(C)N=C2c3ccccc3C(=O)C2C1c1ccccc1 (centres undefined)	i	-6	i	-0.04	i	-8.9*	102*	i
Cc1ccc2oc(-c3cccc(NC(=O)c4ccc(Br)o4)c3)nc2c1	i	-8	i	-0.63	i	-11*	105*	i
CCn1nnc2sc3c(c2c1=O)CCC(C)C3 (centres undefined)	i	-5	i	-0.41	i	i	.	.
Cc1cccc(C)c1OCC(=O)Nc1ccccc1N1CCCCC1	-7.6*	-21	i	1.1	i	-9.3*	114*	i
CCCC(=O)Nc1cc(C)c(NC(=O)c2ccccn2)cn1	i	-10	i	-0.08	i	i	.	.
COc1ccccc1NS(=O)(=O)c1cccc(NC(=O)c2sc3ccccc3c2Cl)c1	i	-12	i	0.85	i	-9.1*	96*	i
CC(Oc1cccc(Cl)c1)C(=O)Nc1ccccc1N1CCCC1 (centres undefined)	i	-18	i	-1.3	i	-8.8*	124*	i
COc1cc2c(c(OC)c1O)C(=O)CO2	i	-4	i	0.37	i	i	.	.
SMILES	KCNK9 block	hERG rescue	KCNQ1 pot	Kir21 inh	KCNQ1 inh	KCNK3 block	KCNK3 confirm	KCNK3 uninduced
CCOc1[nH]n(-c2ccccc2)c(=O)c1C=Nc1ccc(OC)cc1	i	-10	i	-1.4	i	i	.	.
COc1ccc(-c2[nH]ncc2N=Nc2ccccc2)cc1	i	-10	i	-0.83	i	-9.2*	88*	i
Clc1ccc(CSc2nccn2Cc2ccccc2)cc1	i	-9	i	-0.01	i	i	.	.
CCOC(=O)CCNCc1ccc(OC)c(OC)c1	i	-9	i	-0.12	i	i	.	.
Oc1ccc(N=C/C=C/c2cccc(Br)c2)cc1-c1nc2ccccc2s1	i	1	i	0.04	i	i	.	.
Cn1c(SCC(=O)N2CCCc3ccccc32)nc2cccnc21	i	-13	i	-0.98	i	i	.	.
C=CCn1c(C)cc(C(=O)CSc2nnc3n(CCC)c(=O)c4ccccc4n23)c1C	.	.	.	.	.	i	.	.
OC1CCN(c2c3c(nc4cc(-c5cccc(F)c5)nn24)CCCC3)CC1	i	-4	i	-0.9	i	-8.9*	122*	i
Cc1c(CCOC(=O)CC23CC4CC(CC(C4)C2)C3)sc[n+]1CC(=O)c1ccc(Br)cc1	i	-33	i	-1.8	6*	-10*	119*	i
CC(C)CN(CC(C)C)c1nc(N)c(C#N)c(CC#N)c1C#N	-7.5*	-3	i	-2.2	i	-11*	92*	i
CCN(CC(=O)NCc1cccs1)C(=O)c1ccc(S(=O)(=O)Nc2ccccc2F)cc1	i	-8	i	-2.1	i	i	.	.
CC(=O)c1c(C)[nH]c(C(=O)Nc2ccc(Cl)c(S(=O)(=O)N(C)C)c2)c1C	i	-35	i	-0.77	i	-11*	103*	i
CCOC(=O)c1cc2occc2n1Cc1c(F)cccc1Cl	i	-12	i	-1.3	i	-9.8*	77*	i
